IDH1 mut inh: IDH1 R132H (human) inhibition; IDH1 R132H reductase, diaphorase/resazurin fluorescence, 60 min; inhibition, % at 10 µM; 0.18% of 70,000 active; AID 624101; in the data active = inhibition above about 34%;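 note: 0% = DMSO and 100% = no enzyme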
Target sequence (O75874 whole entry R132H): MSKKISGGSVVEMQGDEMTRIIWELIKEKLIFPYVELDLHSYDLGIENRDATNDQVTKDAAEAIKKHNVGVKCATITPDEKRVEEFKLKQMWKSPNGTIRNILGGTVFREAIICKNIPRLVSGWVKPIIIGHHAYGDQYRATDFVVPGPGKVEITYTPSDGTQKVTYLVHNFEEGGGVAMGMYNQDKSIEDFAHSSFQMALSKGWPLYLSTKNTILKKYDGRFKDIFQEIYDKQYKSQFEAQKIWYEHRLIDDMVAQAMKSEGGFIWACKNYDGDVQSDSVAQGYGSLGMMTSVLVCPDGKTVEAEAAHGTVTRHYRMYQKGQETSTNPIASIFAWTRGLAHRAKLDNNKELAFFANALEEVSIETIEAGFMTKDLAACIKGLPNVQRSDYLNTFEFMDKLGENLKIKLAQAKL
Tcruzi prolif: T. cruzi proliferation inhibition; 5.9% of 77,000 active; inhibition, % at 8.34 µM; T. cruzi beta-gal in NIH3T3, GalScreen luminescence, 90 h;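 active = mean inhibition above about 93%, with at least 55% of replicates each passing it, limit read from the data, passing the limit was not always enough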
Pf Dd2 growth: blocks growth of Plasmodium falciparum Dd2 parasites; P. falciparum Dd2 growth, SYBR Green, 72 h; active compounds read low; activity change, % at 10 µM; 2.3% of 94,000 active; AID 1159554; in the data active = activity change below about -80%
GASC1 inh: blocks human GASC-1 (KDM4C) demethylase activity; Q9H3R0; GST-KDM4C 2-372, H3K9me3 peptide, LANCE TR-FRET; inhibition, % at 12.5 µM; 0.15% of 96,000 active; AID 720574;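 active = mean replicate inhibition above about 25%, with at least 55% of replicates also reaching it, limit read from the data, passing the limit was not always enough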
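Assay system: GST-GASC-1 enzyme fragment 2-372 | Amount: 10 nM enzyme | Medium: HEPES buffer, pH 7.5, plus ascorbate | Reagent: H3K9me3 peptide substrate, Fe(II), 2-oxoglutarate | Doses: Single-point compound screen | Incubation: 30 min demethylation and 1 h detection at room temperature | Measured by: LANCE TR-FRET, excitation 340 nm, emissions 618 and 671 nm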
Starred values were filed as active, the others as inactive; . = no result given. Only some compounds are listed: those with a hit (about 5.9% of all), similar ones and a draw of the others.

SMILES	IDH1 mut inh	Tcruzi prolif	Pf Dd2 growth	GASC1 inh
CC(C)NC(=O)N(C)C[C@H]1Oc2c(NC(=O)c3nc4ccccc4s3)cccc2C(=O)N([C@H](C)CO)C[C@H]1C	.	-16	-83*	12
O=C(C1CC1)N1CC[C@@H]2[C@@H](CO)Nc3ccc(-c4ccc(F)cc4)cc3[C@@H]21	.	84	2	1
CCCC(=O)Nc1ccc2c(c1)OC[C@@H](C)N(Cc1cc(F)ccc1F)C[C@@H](C)[C@H](OC)CN(C)C2=O	0	29	-86*	1
C[C@@H]1CCCCO[C@@H](CN(C)Cc2ccc(C(F)(F)F)cc2)[C@H](C)CN([C@H](C)CO)C(=O)c2cc(NC(=O)Nc3ccc4c(c3)OCO4)ccc2O1	.	79	-6	-1
C=CC(C)(CC/C=C(\C)C(O)CC=C(C)C)OC1OC(CO)C(O)C(O)C1O (stereo not given)	0	.	.	.
C[C@@H]1CN([C@@H](C)CO)C(=O)c2cccc(N(C)C)c2O[C@@H]1CN(C)C(=O)Nc1cccc2ccccc12	-2	63	-83*	1
Cc1ccc(S(=O)(=O)N(C)C[C@@H]2OCCCC[C@@H](C)Oc3ccc(NC(=O)Cc4ccccc4)cc3C(=O)N([C@H](C)CO)C[C@@H]2C)cc1	.	53	-81*	-1
C[C@@H]1CCCCO[C@H](CN(C)C(=O)Nc2ccccc2)[C@H](C)CN([C@H](C)CO)C(=O)c2cc(NC(=O)C3CCCCC3)ccc2O1	3	57	-87*	-1
C[C@@H]1CN([C@@H](C)CO)C(=O)c2cccc(NC(=O)Nc3cccc4ccccc34)c2O[C@H]1CN(C)C(=O)NC1CCCCC1	-2	45	-89*	3
CO[C@@H]1CN(C)C(=O)c2ccc(NC(=O)Nc3ccccc3F)cc2OC[C@@H](C)N(CC2CC2)C[C@H]1C	0	72	-88*	0
CCCN(C)C[C@@H]1OCCCC[C@H](C)Oc2ccc(NC(=O)Nc3ccc4c(c3)OCO4)cc2C(=O)N([C@H](C)CO)C[C@@H]1C	.	50	-88*	-3
COc1ccc(S(=O)(=O)N(C)CC(=O)Nc2cccc(C)c2C)cc1Cl	0	.	.	.
C[C@H]1CN([C@@H](C)CO)S(=O)(=O)c2ccc(C#CC3CCCC3)cc2O[C@H]1CN(C)S(C)(=O)=O	-2	89	0	-3
CCCn1nnc(NC(=O)COc2ccc(Cl)cc2C)n1	-1	.	.	.
O=C(O)C[C@@H]1C[C@@H]2c3cc(NC(=O)Nc4ccc(C(F)(F)F)cc4)ccc3O[C@@H]2[C@@H](CO)O1	50*	-70	12	34*
CCCC#Cc1ccc2c(c1)[C@@H]1[C@@H](CCN1S(=O)(=O)c1ccccc1C)[C@@H](CO)N2	.	.	-84*	-1
C[C@@H]1CN([C@@H](C)CO)S(=O)(=O)c2ccc(C#Cc3ccncc3)cc2O[C@@H]1CN(C)C(=O)Nc1ccc2c(c1)OCO2	7	1	-12	1
O=C(c1cccc(F)c1)N1CC[C@@H]2[C@@H](CO)Nc3ccc(-c4cccc(F)c4)cc3[C@@H]21	.	16	-20	-2
C[C@H](CO)N1C[C@H](C)[C@H](CN(C)C(=O)Nc2cccc3ccccc23)Oc2c(NC(=O)Nc3ccc(C(F)(F)F)cc3)cccc2C1=O	.	89	-16	.
C[C@@H]1CN([C@H](C)CO)C(=O)c2cccc(NC(=O)c3nc4ccccc4s3)c2O[C@H]1CN(C)C(=O)Nc1ccc2c(c1)OCO2	.	59	-82*	-1
N#C[C@H]1[C@H](c2ccc(C#CC3CCCCC3)cc2)[C@H](CO)N1C(=O)Nc1ccc(F)cc1	.	.	-26	5
COc1ccc(CN2CC3(CCN(S(=O)(=O)c4ccc(C)cc4)CC3)c3c([nH]c4cc(OC)ccc34)[C@H]2CO)cc1	.	.	-86*	-1
COc1ccc(Cl)cc1NC(=O)C(C)N(c1ccc(C)cc1)S(C)(=O)=O (stereo not given)	0	.	.	.
CC1CCc2sc3ncnc(NCCN4CCOCC4)c3c2C1 (stereo not given)	0	.	.	.
C[C@@H]1CN([C@@H](C)CO)C(=O)c2c(c3ccccc3n2C)-c2ccccc2CO[C@H]1CN(C)Cc1cccc(C(=O)Nc2ccccc2N)c1	.	.	-89*	3
SMILES	IDH1 mut inh	Tcruzi prolif	Pf Dd2 growth	GASC1 inh
O=C1Oc2cc(O)cc(O)c2[C@@H](c2ccc(O)cc2)[C@H]1[C@H]1C(=O)Oc2cc(O)cc(O)c2[C@H]1c1ccc(O)cc1	52*	.	.	.
COc1ccc(OCC(=O)Nc2ccc3oc(-c4ccc(C)cc4C)nc3c2)cc1	1	.	.	.
COc1ccc(S(=O)(=O)N(C)C[C@@H]2OCCCC[C@H](C)Oc3ccc(NC(=O)c4ccccc4)cc3C(=O)N([C@H](C)CO)C[C@H]2C)cc1	.	61	-83*	-2
C[C@@H]1CN([C@@H](C)CO)S(=O)(=O)c2ccc(-c3ccccc3)cc2O[C@@H]1CN(C)Cc1ccccn1	.	-21	-5	-2
COCC(=O)Nc1ccc2c(c1)OC[C@H](C)N(Cc1ccncc1)C[C@H](C)[C@@H](OC)CN(C)C2=O	.	.	-85*	0
Cc1cc(C(F)(F)F)nc(SCC(=O)Nc2cccc(Cl)c2Cl)n1	0	.	.	.
C[C@@H]1CCCCO[C@@H](CN(C)Cc2ccc(C(=O)Nc3ccccc3N)cc2)[C@@H](C)CN([C@H](C)CO)C(=O)c2cc(NC(=O)Nc3ccc(C(F)(F)F)cc3)ccc2O1	0	.	-83*	1
C[C@@H]1CN([C@H](C)CO)C(=O)c2cccc(NC(=O)CCCCCC(=O)Nc3ccccc3N)c2O[C@@H]1CN(C)C(=O)Nc1ccc(C(F)(F)F)cc1	.	.	-88*	1
Cc1ccccc1NC(=O)CSc1nc(-c2ccc(Cl)cc2)cc(C(F)(F)F)n1	0	.	.	.
COc1ccccc1NC(=O)N1CCCCN2[C@H](CO)[C@H](c3ccc(-c4cccc(C)c4)cc3)[C@H]2C1	.	75	-86*	-1
C[C@@H]1CN([C@H](C)CO)C(=O)Cc2cc(NS(=O)(=O)c3cccs3)ccc2O[C@@H]1CN(C)Cc1ccc(C(=O)Nc2ccccc2N)cc1	.	.	-86*	-1
C[C@H](CO)N1C[C@H](C)[C@@H](CN(C)Cc2ccc(Oc3ccccc3)cc2)OCc2ccccc2-c2c(n(C)c3ccccc23)C1=O	.	.	-91*	0

Compound activity as filed in PubChem BioAssay.
